Paper PMC9043769 (RSC Advances, 2021)
Like-named read-outs stand apart in the source and are kept apart here.

What was measured:
[1] = tested on: A549 lung adenocarcinoma cells; assay: MTT cytotoxicity assay, 72 h; assay type: cell-based, human; details: read-out: IC50, after 72 h incubation, A549
Procedure, shortened: (§1)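 Cell lines (ATCC) grown in DMEM with […], 10% FCS and antibiotic–antimycotic at 37 °C, 5% CO2. […] IC50 was calculated from means of at least two or three independent experiments in triplicate or quadruplicate.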

[2] = tested on: CEM T-lymphoblastic leukemia cells; assay: alamarBlue; assay type: cell-based, human; details: read-out: IC50, after 72 h incubation, CEM
Procedure, shortened: (§2)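 CEM cells grown in RPMI 1640 with 20% FBS; G-361 and BJ cells in DMEM with 10% FBS. All media had 2 mM L-glutamine and 1% penicillin-streptomycin, 37 °C, 5% CO2. Six concentrations of compound, 0.2–50 μM (3× dilution), were applied for 72 h, with a resazurin (alamarBlue) read-out. IC50 came from means of at least two or three independent experiments in triplicate or quadruplicate.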

[3] = tested on: MRC-5 normal fetal lung fibroblasts; assay: MTT cytotoxicity assay, 72 h; assay type: cell-based, human; details: read-out: IC50, after 72 h incubation, MRC-5
[4] = tested on: HT-29 colon adenocarcinoma cells; assay: MTT cytotoxicity assay, 72 h; assay type: cell-based, human; details: read-out: IC50, after 72 h incubation, HT-29
Procedure, shortened: as §1

[5] = tested on: HeLa cervical carcinoma cells; assay: MTT cytotoxicity assay, 72 h; assay type: cell-based, human
Procedure, shortened: as §1

[6] = tested on: G-361 malignant melanoma cells; assay: alamarBlue; assay type: cell-based, human; details: read-out: IC50, after 72 h incubation, G-361
Procedure, shortened: as §2

[7] = tested on: BJ human foreskin fibroblasts; assay: alamarBlue; assay type: cell-based; details: read-out: IC50, after 72 h incubation, BJ, normal fibroblasts
Procedure, shortened: as §2

[8] = tested on: MDA-MB-231 (ER− breast adenocarcinoma) cells; assay: MTT cytotoxicity assay, 72 h; assay type: cell-based, human; details: read-out: IC50, after 72 h incubation, MDA-MB-231
Procedure, shortened: as §1

[9] = tested on: MCF-7 (ER+ breast adenocarcinoma) cells; assay: MTT cytotoxicity assay, 72 h; assay type: cell-based, human; details: for IC50: read-out: IC50, after 72 h incubation, MCF-7
Procedure, shortened: as §1

[10] = tested on: PC-3 prostate cancer cells; assay: MTT cytotoxicity assay, 72 h; assay type: cell-based, human
Procedure, shortened: as §1

With `N.N.[Cl][Pt][Cl]` [Cis-Pt, cisplatin] the IC50 ([1]; MTT, 72 h) was 3.2 µM, the IC50 [2] was 0.8 µM and the IC50 ([3]; MTT, 72 h, normal cells) was 0.2 µM. For the same compound, the IC50 ([4]; MTT, 72 h) was 4.1 µM, the IC50 ([5]; read-out: IC50, after 72 h incubation, HeLa, MTT) was 2.1 µM and the IC50 [6] was 4.5 µM. The IC50 [7] was 9.6 µM, the IC50 ([8]; MTT, 72 h) was 2.6 µM and the IC50 ([9]; MTT, 72 h) was 1.6 µM. For the same compound, the IC50 ([10]; read-out: IC50, after 72 h incubation, PC-3, MTT) was 4.5 µM.

For `C[C@]12CCC(=O)C(O)=C1CC[C@@H]1[C@@H]2CC[C@]2(C)C(=O)CC[C@@H]12` [For, formestane], the IC50 ([1]; Homo sapiens, A549, 72 h) was 38.6 µM, the IC50 ([3]; Homo sapiens, MRC5, 72 h) was > 100 µM and the IC50 ([4]; Homo sapiens, HT-29, 72 h) was > 100 µM. For the same compound, the IC50 ([5]; Homo sapiens, HeLa, read-out: IC50, after 72 h incubation, HeLa) was 3.4 µM, the IC50 ([8]; Homo sapiens, MDA-MB-231, 72 h) was 19.6 µM and the IC50 ([9]; Homo sapiens, MCF7, 72 h) was > 100 µM. For the same compound, the “Toxicity toward MCF-7 tumor cells (in words)” value ([9]; MTT, 72 h) was “no toxicity” and the IC50 ([10]; Homo sapiens, read-out: IC50, after 72 h incubation, PC-3) was 26.4 µM.
